# Activity calls are given as the source filed them. The calls are words filed in the database; no cut-off is given here.
# Legend:
# Staphylococcus aureus [1] = test: Antibacterial activity against methicillin-sensitive Staphylococcus aureus NCTC 6571; format: functional; conditions: Staphylococcus aureus, NCTC 6571; read-out: MIC
# Summary of the method: (§1)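 Broth microdilution in Mueller-Hinton broth. Samples were dissolved in sterile water to 200 µg mL-1 as the working solution and doubling dilutions were made across rows. Plates were incubated at 37 °C and inspected visually, with resazurin added as growth indicator. MIC reported in µg mL-1.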
# HS27 = test: Cytotoxicity against human HS27 cells; format: cell-based
# Staphylococcus aureus [2] = test: Antibacterial activity against methicillin-resistant Staphylococcus aureus clinical isolate 4; format: functional
# Summary of the method: (§2)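 Broth microdilution MIC against clinical S. aureus isolates (incl. MRSA), run per NCCLS guidelines in 96-well plates. Test sample dissolved in sterile water to a 200 µg mL-1 working concentration, then doubling dilutions in Mueller-Hinton broth. Incubated at 37 °C, growth read visually plus resazurin indicator. MIC reported in µg/mL.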
# [3] = tested on: Mycolicibacterium fortuitum; test: Antibacterial activity against Mycobacterium fortuitum NCTC 10394; format: functional; summary of the method: as §1
# Aspergillus niger = test: Antifungal activity against Aspergillus niger IMI 149007; format: functional
# Summary of the method: (§3)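 Antifungal microdilution in Sabouraud broth. Test sample at 200 µg mL-1 working solution in sterile water was serially doubled down successive rows. Incubation was at 25 °C, followed by visual growth check and addition of resazurin indicator. Read-out is MIC in µg mL-1.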
# Staphylococcus aureus [4] = test: Antibacterial activity against Staphylococcus aureus LS1 in mouse at 20 mg/kg, ip; format: functional, organism-based; design: dose 20 mg/kg
# Summary of the method: (§4)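 Mice of 18-22 g, five per group, were inoculated intravenously with 50 million cfu of S. aureus LS-1, which causes bacteraemia and then joint localization within 3-4 days. A single dose (groups at 60, 40, 20 or 10 mg/kg) was given iv or ip. Joint inflammation was scored, with caliper measurement of affected joint diameter.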
# L929 = test: Cytotoxicity against mouse L929 cells; format: cell-based
# Enterococcus faecalis = test: Antibacterial activity against Streptococcus faecalis NCTC 775; format: functional; conditions: Enterococcus faecalis, NCTC 775; read-out: MIC; summary of the method: as §1
# Staphylococcus aureus [5] = test: Antibacterial activity against methicillin-resistant Staphylococcus aureus clinical isolate 5; format: functional; summary of the method: as §2
# Staphylococcus aureus [6] = test: Antibacterial activity against methicillin-resistant Staphylococcus aureus clinical isolate 3; format: functional; summary of the method: as §2
# Staphylococcus aureus [7] = test: Antibacterial activity against methicillin-resistant Staphylococcus aureus clinical isolate 1; format: functional; summary of the method: as §2
# Candida albicans = test: Antifungal activity against Candida albicans NCPF 3179; format: functional; conditions: Candida albicans; read-out: MIC; summary of the method: as §3
# Staphylococcus aureus [8] = test: Antibacterial activity against methicillin-resistant Staphylococcus aureus clinical isolate 2; format: functional; summary of the method: as §2
# A-375 = test: Cytotoxicity against human A375 cells; format: cell-based
# Jurkat = test: Cytotoxicity against human Jurkat cells; format: cell-based
# H9c2 = test: Cytotoxicity against rat H9C2 cells; format: cell-based
# [9] = Cytotoxicity against human TE671 cells; format: cell-based; conditions: te-671
# Staphylococcus aureus [10] = test: Antibacterial activity against Staphylococcus aureus LS1 in mouse at 40 mg/kg, ip; format: functional, organism-based; design: dose 40 mg/kg; summary of the method: as §4
SMILES,MIC (Staphylococcus aureus [1]),Activity (HS27),MIC (Staphylococcus aureus [2]),MIC [3],MIC (Aspergillus niger),Activity (Staphylococcus aureus [4]),Activity (L929),MIC (Enterococcus faecalis),MIC (Staphylococcus aureus [5]),MIC (Staphylococcus aureus [6]),MIC (Staphylococcus aureus [7]),MIC (Candida albicans),MIC (Staphylococcus aureus [8]),Activity (A-375),Activity (Jurkat),Activity (H9c2),Activity [9],Activity (Staphylococcus aureus [10])
Cn1cc(NC(=O)c2cc(NC(=O)c3ccc(/C=C/c4cnc5ccccc5c4)cc3)cn2C)cc1C(=O)NCCN1CCOCC1 [MGB-BP-3],3 µg/mL,Non-toxic,0.25 µg/mL,50 µg/mL,25 µg/mL,Active,Non-toxic,25 µg/mL,0.12 µg/mL,0.12 µg/mL,0.12 µg/mL,50 µg/mL,0.25 µg/mL,–,–,–,–,–
COc1ccc(/C=C/c2ccc(C(=O)Nc3cc(C(=O)Nc4cc(C(=O)NCCN5CCOCC5)n(C)c4)n(C)c3)cn2)cc1,6 µg/mL,–,2 µg/mL,50 µg/mL,50 µg/mL,–,Non-toxic,6 µg/mL,0.5 µg/mL,2 µg/mL,0.5 µg/mL,25 µg/mL,4 µg/mL,Non-toxic,Non-toxic,Non-toxic,Non-toxic,Active
CC(C)CCc1sc(NC(=O)c2cc(NC(=O)c3cc4ccccc4cn3)cn2C)nc1C(=O)NCCCN(C)C,50 µg/mL,–,> 64 µg/mL,> 50 µg/mL,> 50 µg/mL,–,–,50 µg/mL,> 64 µg/mL,> 64 µg/mL,> 64 µg/mL,> 50 µg/mL,> 64 µg/mL,–,–,–,–,–
CN(C)CCCNC(=O)c1cc(NC(=O)c2cc(NC(=O)c3cc(/C=C/c4ccc([N+](=O)[O-])cc4)cn3C)cn2C)cn1C,50 µg/mL,–,> 64 µg/mL,> 50 µg/mL,> 50 µg/mL,–,–,50 µg/mL,> 64 µg/mL,> 64 µg/mL,> 64 µg/mL,> 50 µg/mL,> 64 µg/mL,–,–,–,–,–
CC(C)c1sc(NC(=O)c2cc(NC(=O)c3cc(NC=O)cn3C)cn2C)nc1C(=O)NCCN1CCOCC1,13 µg/mL,–,64 µg/mL,> 50 µg/mL,> 50 µg/mL,–,–,25 µg/mL,64 µg/mL,64 µg/mL,32 µg/mL,> 50 µg/mL,> 64 µg/mL,–,–,–,–,–
CN(C)CCCNC(=O)c1cc(NC(=O)c2cc(NC(=O)c3ccc(/C=C/c4cnc5ccccc5c4)cc3)cn2C)cn1C,32 µg/mL,–,25 µg/mL,> 50 µg/mL,> 50 µg/mL,–,–,13 µg/mL,25 µg/mL,25 µg/mL,25 µg/mL,> 50 µg/mL,25 µg/mL,–,–,–,–,–
CC(C)CCc1sc(NC(=O)c2cc(NC(=O)c3cc(/C=C/c4ccc([N+](=O)[O-])cc4)cn3C)cn2C)nc1C(=O)NCCCN(C)C,> 50 µg/mL,–,> 64 µg/mL,> 50 µg/mL,> 50 µg/mL,–,–,> 50 µg/mL,> 64 µg/mL,> 64 µg/mL,> 64 µg/mL,> 50 µg/mL,> 64 µg/mL,–,–,–,–,–
COc1cccc(/C=C/c2cc(C(=O)Nc3cc(C(=O)Nc4cc(C(=O)NCCCN(C)C)n(C)c4)n(C)c3)n(C)c2)c1,> 50 µg/mL,–,32 µg/mL,> 50 µg/mL,> 50 µg/mL,–,–,25 µg/mL,32 µg/mL,32 µg/mL,32 µg/mL,50 µg/mL,32 µg/mL,–,–,–,–,–
Cn1cc(NC(=O)c2cc(NC(=O)c3cc(NC(=O)c4cccc(Cl)c4)cn3C)cn2C)cc1C(=O)NCCc1ccccn1,> 50 µg/mL,–,> 64 µg/mL,> 50 µg/mL,> 50 µg/mL,–,–,> 50 µg/mL,> 64 µg/mL,> 64 µg/mL,> 64 µg/mL,> 50 µg/mL,> 64 µg/mL,–,–,–,–,–
COc1cccc(/C=C/c2cccc(C(=O)Nc3cc(C(=O)Nc4nc(C(=O)NCCCN(C)C)c(CCC(C)C)s4)n(C)c3)c2)c1,> 50 µg/mL,–,32 µg/mL,> 50 µg/mL,> 50 µg/mL,–,–,> 50 µg/mL,32 µg/mL,32 µg/mL,32 µg/mL,> 50 µg/mL,32 µg/mL,–,–,–,–,–
COc1cccc(/C=C/c2ccc(C(=O)Nc3cc(C(=O)Nc4nc(C(=O)NCCCN(C)C)c(CCC(C)C)s4)n(C)c3)cc2)c1,> 50 µg/mL,–,8 µg/mL,> 50 µg/mL,> 50 µg/mL,–,–,> 50 µg/mL,8 µg/mL,8 µg/mL,8 µg/mL,> 50 µg/mL,8 µg/mL,–,–,–,–,–
Cn1cc(NC(=O)c2cc(NC(=O)c3cc(/C=C/c4cnc5ccccc5c4)cn3C)cn2C)cc1C(=O)NCCN1CCOCC1,> 50 µg/mL,–,> 64 µg/mL,> 50 µg/mL,> 50 µg/mL,–,–,> 50 µg/mL,16 µg/mL,> 64 µg/mL,4 µg/mL,> 50 µg/mL,> 64 µg/mL,–,–,–,–,–
CC(=N)Nc1cc(C(=O)Nc2cc(C(=O)Nc3nc(C(=O)NCCN4CCOCC4)c(C(C)C)s3)n(C)c2)n(C)c1,> 50 µg/mL,–,> 64 µg/mL,> 50 µg/mL,> 50 µg/mL,–,–,> 50 µg/mL,> 64 µg/mL,> 64 µg/mL,64 µg/mL,> 50 µg/mL,> 64 µg/mL,–,–,–,–,–
